Sampled rows, rich in hits. Any-hit rate of the full collection: about 2.8%.
14-3-3 Bad PPI: inhibitors of 14-3-3 zeta/Bad binding, primary screen, biochemical, TR-FRET, bovine 14-3-3 zeta | TR-FRET 14-3-3zeta/Dy647-pBad peptide displacement, 1 h | AID 781, 2007 | 14-3-3 protein zeta/delta (Bos taurus), P63103 | 220,000 compounds, 0.71% hits | inhibition, % at 21.7 µM;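 active = inhibition above about 70%, limit read from the data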
Target sequence (P63103 whole entry, looked up): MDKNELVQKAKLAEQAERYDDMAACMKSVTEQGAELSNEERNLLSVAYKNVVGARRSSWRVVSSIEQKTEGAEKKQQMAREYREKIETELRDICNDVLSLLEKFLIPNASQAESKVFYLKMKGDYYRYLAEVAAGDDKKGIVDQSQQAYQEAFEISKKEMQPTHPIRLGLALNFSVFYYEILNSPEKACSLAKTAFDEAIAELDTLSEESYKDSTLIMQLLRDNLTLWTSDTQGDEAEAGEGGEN
eIF4E-4G inh: eIF4E–eIF4G protein interaction inhibitors, primary screen, biochemical, uHTS, TR-FRET, eIF4GI fragment | Eukaryotic translation initiation factor 4E (Mus musculus) + Eukaryotic translation … | TR-FRET eIF4E-eIF4GI(517-606) binding, 2 h | inhibition, % at 21.7 µM | 220,000 compounds, 0.37% hits | AID 782, 2007
NCF1 inh: p47phox/p22phox peptide binding inhibitors, primary screen, biochemical, uHTS, NADPH oxidase regulatory subunit; inhibition, % at 24.7 µM; Neutrophil cytosol factor 1 (Homo sapiens), P14598; 220,000 compounds, 0.53% hits; AID 1274, 2008; fluorescence polarization, 2 h
Target sequence (P14598 whole entry, looked up): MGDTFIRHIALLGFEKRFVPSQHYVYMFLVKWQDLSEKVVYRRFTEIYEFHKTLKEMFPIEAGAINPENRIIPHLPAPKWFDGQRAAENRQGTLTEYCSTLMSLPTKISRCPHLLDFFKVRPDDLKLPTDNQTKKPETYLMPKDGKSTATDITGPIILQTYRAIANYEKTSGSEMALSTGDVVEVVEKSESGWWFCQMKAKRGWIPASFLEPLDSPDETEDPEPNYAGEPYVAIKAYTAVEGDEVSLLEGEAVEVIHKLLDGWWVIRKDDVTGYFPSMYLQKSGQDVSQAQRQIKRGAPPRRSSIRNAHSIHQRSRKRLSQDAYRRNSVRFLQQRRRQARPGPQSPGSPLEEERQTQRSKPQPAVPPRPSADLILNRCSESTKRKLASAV
RBBP9 inhibitor: human RBBP9 inhibitors, primary screen, biochemical, fluorescence polarization, FP-Rh probe, HTS. Serine hydrolase RBBP9 (Homo sapiens), O75884. recombinant RBBP9. inhibition, % at 7.94 µM. 220,000 compounds, 0.2% hits. AID 1515, 2009;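 active = inhibition above the campaign mean of all tested compounds plus 3 SD, cut at about 14% in these data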
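Controls: DMSO-treated enzyme wells and wells lacking RBBP9 | Material: RBBP9 protein | Technique: Fluorescence polarization | Replication: Single well per compound, no replicates | Buffer or medium: Tris-NaCl-Pluronic buffer, pH 8.0 | Timing: 30 min compound preincubation, 45 min probe labeling, 25 °C | Read-out basis: Percent inhibition from mP, scaled between DMSO and no-protein wells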
Wee1 stabilizer: Wee1 degradation inhibitors, primary screen, cell-based, HeLa, Wee1K328M-luciferase, luminescence | 220,000 compounds, 1.2% hits | Wee1-like protein kinase (Homo sapiens), P30291 | reporter increase, % at 5 µM | HeLa Luc-Wee1K328M stability; 100% = proteasome inhibitor MG132 effect | AID 1321, 2008;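 active = activation above the mean of all tested compounds plus 3 SD, set per screening run, cut at about 8.8% in these data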;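 also: cells exposed to compound for 20 h before luminescence read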
Wee1 degr conf: Wee1 degradation inhibitors, confirmation, cell-based, HeLa, Wee1K328M-luciferase, luminescence, triplicate | shares compounds with Wee1 stabilizer | HeLa Luc-Wee1K328M degradation; vehicle 0%, proteasome-blocked wells 100% | activation, % at 5 µM | 1,100 compounds, 4% hits; in the data active = activation above about 8.9%
Of the large screens only hits and unclear results are named; the others gave an inactive call (follow-up assays come after a bar, where shown); [ ] = dose if it differs, or a comment.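 The calls were made as follows, unless noted: active = inhibition above about 30% (limit read from the data); inactive = the rest.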

CCOC(=O)C1=C(C)NC(=O)NC1c1ccccc1OCc1c(F)cccc1Cl (stereo unspecified)	none
CC1CC(C)CN(C(=O)Nc2ccccc2F)C1 (stereo unspecified)	Wee1 stabilizer 19 | Wee1 degr conf inactive
CC(=O)c1cc2c(C)c(C(=O)c3ccccc3)oc2cc1O	Wee1 stabilizer 12 | Wee1 degr conf inactive
COc1cc(SC)ccc1C(=O)Nc1ccc2c(c1)OCO2	Wee1 stabilizer 13 | Wee1 degr conf inactive
Cc1cccc(NC(=O)CSc2nc3ccccc3c3nc(CCc4c(C)n[nH]c4C)nn23)c1	none
CS(=O)(=O)N1CCN(Cc2ccc(C(F)(F)F)cc2)CC1	14-3-3 Bad PPI 81
COc1ccc(C(=O)COc2ccccc2C#N)cc1	none
Cc1nc(NS(=O)(=O)c2ccccc2)sc1C(=O)N/N=C/c1ccccc1	none
Cc1cc(C)nc(N2CCCC(C(=O)NCCC3=CCCCC3)C2)n1 (stereo unspecified)	none
C#CCOCCOCCOCCNc1nc(N2CCN(C(=O)[C@H](C)n3cc(CCCN=C(N)N)nn3)CC2)nc(N2CCN(C(=O)[C@H](Cc3ccc(O)cc3)n3cc(CCO)nn3)CC2)n1	14-3-3 Bad PPI 78
NS(=O)(=O)c1ccc(NC(=S)NC(=O)c2cccs2)cc1	Wee1 stabilizer 19 | Wee1 degr conf inactive
COc1ccc(N2CC(C(=O)OC(C)C(=O)c3ccccc3)CC2=O)cc1 (stereo unspecified)	none
COc1cccc2cc(C(C)N(CCCN3CCOCC3)C(=S)Nc3ccc(C)c(C)c3)oc12 (stereo unspecified)	Wee1 stabilizer 33 | Wee1 degr conf inactive
CCCOc1ccc(C(C)=O)cc1CN1CCOCC1	Wee1 stabilizer 12 | Wee1 degr conf inactive
CCN(CC)C(=O)CSc1nnc(-c2ccccn2)n1Cc1ccccc1	none
CC(=O)NC(Cc1ccccc1C)C(=O)NC1CCN(C(=O)c2cccc(C)c2)CC1 (stereo unspecified)	none
CCOC(=O)C1CCCN(Cc2ccccc2C)C1 (stereo unspecified)	14-3-3 Bad PPI 76
CC(C(=O)c1c[nH]c(C(=O)N=CN(C)C)c1)c1ncc(C(F)(F)F)cc1Cl (stereo unspecified)	Wee1 stabilizer 14 | Wee1 degr conf inactive
CCCCn1c(N)c(N(CC)C(=O)c2cc(OC)cc(OC)c2)c(=O)[nH]c1=O	Wee1 stabilizer 11 | Wee1 degr conf inactive
Cc1ccc(S(=O)(=O)c2nc(Nc3ccccc3)sc2Cl)cc1	none
COC(=O)CNC(=O)C1CCCN1C(=O)OC(C)(C)C (stereo unspecified)	Wee1 stabilizer 13 | Wee1 degr conf inactive
COc1cccc(N2C(=O)C(Cc3c[nH]c4ccccc34)NC2=S)c1 (stereo unspecified)	none
CCCC(=O)c1c[nH]c(C(=O)NCc2cccnc2)c1	none
Cn1cccc1-c1nc2ccc(NC(=O)c3ccc([N+](=O)[O-])cc3)cc2[nH]1	none
CCCCCCCC1(C)NC(=O)N(c2ccccc2)N1 (stereo unspecified)	Wee1 stabilizer 14 | Wee1 degr conf inactive
Cc1ccc(-c2nnc(N3CC(C)OC(C)C3)c3ccccc23)cc1 (stereo unspecified)	14-3-3 Bad PPI 75
CCOc1ccc(CC(=O)NNC(=S)NC)cc1	Wee1 stabilizer 14 | Wee1 degr conf inactive
CC(C)(C)NC(=O)C(c1ccc(F)cc1)N(Cc1cccs1)C(=O)c1ccc(CN2CCOCC2)o1 (stereo unspecified)	Wee1 stabilizer 11 | Wee1 degr conf inactive
COc1ccc(CCn2nnc(-c3ccc(NC(C)=O)c(Cl)c3)n2)cc1	none
CCC(C)C(=O)Nc1nc(-c2ccc3c(c2)NC(=O)CO3)cs1 (stereo unspecified)	none
COC(=O)C1=C(C)NC(=S)NC1/C=C/c1ccccc1 (stereo unspecified)	none
Cc1cccc(NC(=S)N2CCOCC2)c1C	none
O=C(Cc1c[nH]c2ccccc12)NCc1ccccc1F	none
CCS(=O)(=O)N1CCC(C(=O)N2CCN(Cc3ccccc3)CC2)CC1	none
CC(Sc1nnc(-c2cccs2)n1Cc1ccccc1)C(=O)NCc1ccc2c(c1)OCO2 (stereo unspecified)	Wee1 stabilizer 10
CCOC(=O)c1ccccc1NC(=S)N1CCC(C)CC1	none
CCOc1ccccc1N(CC(=O)NCCSc1ccccc1)S(C)(=O)=O	Wee1 stabilizer 9.1
Cc1ccccc1CN1CCN(CC2CC3C=CC2C3)CC1 (stereo unspecified)	none
Cc1ncc2c(c1OC(=O)c1ccccc1)COC(C)(C)OC2	none
CCCSc1nc(C)c2cc(C)cc(C)c2n1	none
CCOc1ccc(NC(=O)C2C3CC/C=C\CCC32)cc1 (stereo unspecified)	Wee1 stabilizer 11 | Wee1 degr conf inactive
O=[N+]([O-])c1ccc(-n2cnc3ccccc32)c([N+](=O)[O-])c1	none
COc1ccc(NC(=S)N(CCCN2CCOCC2)C(C)c2cc3cccc(OC)c3o2)cc1 (stereo unspecified)	none
CCN(CC)c1ccc(/C=N/NC(=O)c2ccoc2C)cc1	Wee1 stabilizer 16 | Wee1 degr conf inactive
CN(C)c1ccc(P(=O)(OC2CCCCC2)C(O)c2cccnc2)cc1 (stereo unspecified)	Wee1 stabilizer 12 | Wee1 degr conf inactive
O=C(C1=NN[C@@H]2C(=O)N(Cc3ccccc3)C(=O)[C@H]12)c1ccc(F)cc1	Wee1 stabilizer 11 | Wee1 degr conf inactive
CC(=O)c1ccc(NC(=O)CSc2nnc(Cn3cnc4ccccc43)o2)cc1	Wee1 stabilizer 16 | Wee1 degr conf inactive
O=C(NCc1ccco1)c1ccc(COc2cccc3ccccc23)cc1	none
O=C(CCNS(=O)(=O)c1cccs1)N1CCc2ccccc2C1	Wee1 stabilizer 19 | Wee1 degr conf inactive
COc1ccc(Nc2nc(S(=O)(=O)c3ccc(C)cc3)c(Cl)s2)cc1	Wee1 stabilizer 11 | Wee1 degr conf inactive
O=C(O)CN1C(=O)NC2(CCOc3ccccc32)C1=O (stereo unspecified)	Wee1 stabilizer 9.8
Cc1ccc(C(=O)NC2CC(C)(C)NC(C)(C)C2)cc1C	Wee1 stabilizer 12 | Wee1 degr conf inactive
O=C(CSc1nnc(CNC(=O)c2cccs2)o1)Nc1ccccc1	Wee1 stabilizer 18 | Wee1 degr conf inactive
CCOc1ccc(C(CC(=O)O)NC(=O)c2cccs2)cc1OC (stereo unspecified)	none
C(=N\Nc1nc2ccccc2s1)/c1ccccn1	none
Cc1ccc2nc(C(O)C(O)c3nc4ccc(C)cc4[nH]3)[nH]c2c1 (stereo unspecified)	none
CS(=O)(=O)N1N=C(c2cccs2)CC1c1ccc(Cl)o1 (stereo unspecified)	none
COc1ccc(/C=C/C(=O)O/N=C(\N)c2ccccc2)cc1OC	Wee1 stabilizer 17 | Wee1 degr conf inactive

Assay outcomes from PubChem.
